Activity calls are given as the source filed them. The rule behind the calls is not given here.
Tests used:
[1] = biological target: T1, Sphingosine kinase 2 (Homo sapiens) (UniProt Q9NRA0); experiment: Inhibition of recombinant human N-terminal His-tagged SphK2 (2 to 654 residues) expressed in baculovirus infected Sf21 cells at 125 uM using d-erythro-sphingosine as substrate incubated for 1 hr by ADP-Glo assay relative to control
T1 sequence (whole entry): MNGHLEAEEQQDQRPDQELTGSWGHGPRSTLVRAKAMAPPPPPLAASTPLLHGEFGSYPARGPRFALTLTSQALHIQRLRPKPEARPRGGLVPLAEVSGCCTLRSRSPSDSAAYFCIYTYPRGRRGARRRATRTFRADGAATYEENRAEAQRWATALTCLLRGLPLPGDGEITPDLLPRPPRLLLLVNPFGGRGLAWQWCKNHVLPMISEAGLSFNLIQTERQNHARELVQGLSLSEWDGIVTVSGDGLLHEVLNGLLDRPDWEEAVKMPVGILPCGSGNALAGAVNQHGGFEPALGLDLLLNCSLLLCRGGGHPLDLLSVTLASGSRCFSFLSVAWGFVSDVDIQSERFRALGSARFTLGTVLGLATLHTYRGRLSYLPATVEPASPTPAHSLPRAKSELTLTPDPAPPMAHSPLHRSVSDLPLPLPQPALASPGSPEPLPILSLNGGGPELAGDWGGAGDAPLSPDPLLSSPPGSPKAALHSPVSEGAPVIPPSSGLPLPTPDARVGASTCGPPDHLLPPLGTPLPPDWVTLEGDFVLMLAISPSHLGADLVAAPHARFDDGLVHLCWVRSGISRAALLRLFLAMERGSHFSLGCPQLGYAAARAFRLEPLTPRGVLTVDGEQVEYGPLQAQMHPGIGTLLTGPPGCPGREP

[2] = test system: U-251; experiment: Cytotoxicity against human U-251MG cells assessed as reduction in cell viability at 125 uM incubated for 24 hrs by Hoechst 33258 and PI staining based imaging analysis; format: functional
In short: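 U-251 MG glioblastoma cells grown in RPMI-1640 with 10% FBS, 1 mM sodium pyruvate and 1x Pen-Strep at 37 °C, 5% CO2. Seeded at 3000 cells/well, left about 16 h, then medium replaced with fresh medium containing 125 µM compound for 24 h. Stained with Hoechst 33258 for total cells and propidium iodide for apoptotic cells. Triplicate, S.E. reported.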

[3] = biological target: T2, Sphingosine kinase 2 (Homo sapiens, UniProt Q9NRA0); experiment: Inhibition of recombinant human N-terminal His-tagged SphK2 (2 to 654 residues) expressed in baculovirus infected Sf21 cells using d-erythro-sphingosine as substrate incubated for 1 hr by ADP-Glo assay
T2 sequence (Q9NRA0 whole entry): T1 sequence (whole entry)

[4] = biological target: T2, Sphingosine kinase 2; experiment: Inhibition of recombinant human Flag-tagged SphK2 transfected in HEK293 cells using d-erythro-sphingosine as substrate by [gamma32P]-ATP based assay
[5] = biological target: Sphingosine kinase 1 (Homo sapiens, UniProt Q9NYA1); experiment: Inhibition of recombinant human Flag-tagged SphK1 transfected in HEK293 cells using d-erythro-sphingosine as substrate by [gamma32P]-ATP based assay
Sphingosine kinase 1, sequence (Q9NYA1 whole entry): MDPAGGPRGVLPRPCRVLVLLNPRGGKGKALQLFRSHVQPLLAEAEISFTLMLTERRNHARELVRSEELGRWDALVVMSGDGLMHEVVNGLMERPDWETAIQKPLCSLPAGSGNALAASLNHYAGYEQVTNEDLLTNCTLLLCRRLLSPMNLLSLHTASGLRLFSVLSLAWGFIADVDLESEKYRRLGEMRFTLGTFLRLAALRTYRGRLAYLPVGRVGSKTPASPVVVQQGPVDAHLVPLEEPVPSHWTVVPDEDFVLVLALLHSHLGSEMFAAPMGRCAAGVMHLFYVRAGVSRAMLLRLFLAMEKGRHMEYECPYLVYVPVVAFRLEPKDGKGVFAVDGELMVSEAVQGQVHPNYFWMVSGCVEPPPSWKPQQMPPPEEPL

inhibition [1] [%]	IC50 [3] [nM]	SMILES	inhibition [2]	also measured
		N=C(N)N1CCC[C@H]1Cc1nc(-c2ccc(Cn3cc(-c4ccc(C(F)(F)F)cc4)nn3)cc2)no1	Active	
> 50	280	N=C(N)N1CCC[C@H]1Cc1nc(-c2ccc(Nc3nc(-c4cccc(C(F)(F)F)c4)cs3)cc2)no1		
> 50		N=C(N)C1(c2nc(-c3ccc(Cn4cc(C5CC5)nn4)cc3)no2)CC1		
> 50	248	N=C(N)N1CCC[C@H]1c1nc(-c2ccc(Cn3cc(C4CC4)nn3)cc2)no1		
> 50		N=C(N)N1CCC[C@H]1Cc1nc(-c2ccc(Cn3cc(-c4ccccn4)nn3)cc2)no1		
> 50	254	CCCCc1cn(Cc2ccc(-c3noc([C@@H]4CCCN4C(=N)N)n3)cc2)nn1		
> 50	391	N=C(N)N1CCC[C@H]1c1nc(-c2ccc(Cn3cc(-c4ccc(F)cc4)nn3)cc2)no1		
		Cc1ccc(S(=O)(=O)Nc2cccc(/C=N/c3ccccc3NS(=O)(=O)c3ccc(C)cc3)c2)cc1		Ki [4]: 6.9 µM; Ki [5]: 27 µM
		O=C(NCc1ccncc1)C12CC3CC(C1)CC(c1ccc(Cl)cc1)(C3)C2 [ABC-294640]		inhibition at 125 µM [2]: 50%
> 50		N=C(N)N1CCC[C@H]1c1nc(-c2ccc(Cn3cc(-c4ccccn4)nn3)cc2)no1		
> 50	266	COc1ccc(-c2cn(Cc3ccc(-c4noc([C@@H]5CCCN5C(=N)N)n4)cc3)nn2)cc1	Active	
> 50	687	N=C(N)N1CCC[C@H]1c1nc(-c2ccc(Cn3cc(-c4cccs4)nn3)cc2)no1		
> 50		COc1ccc(-c2cn(Cc3ccc(-c4noc(C[C@@H]5CCCN5C(=N)N)n4)cc3)nn2)cc1	Active	
> 50		Cn1cc(-c2cn(Cc3ccc(-c4noc(C5(C(=N)N)CC5)n4)cc3)nn2)cn1	Active	
> 50	359	N=C(N)N1CCC[C@H]1c1nc(-c2ccc(Cn3cc(-c4ccc(C(F)(F)F)cc4)nn3)cc2)no1	Active	

SMILES	inhibition [1] [%]	IC50 [3] [nM]	inhibition [2]	also measured
N=C(N)N1CCC[C@H]1c1nc(-c2ccc(Cn3cc(-c4ccccc4)nn3)cc2)no1	> 50			
Cn1cc(-c2cn(Cc3ccc(-c4noc(C[C@@H]5CCCN5C(=N)N)n4)cc3)nn2)cn1	> 50			
N=C(N)C1(c2nc(-c3ccc(Cn4cc(-c5ccccc5)nn4)cc3)no2)CC1	> 50		Active	
N=C(N)N1CCC[C@H]1Cc1nc(-c2ccc(Cn3cc(-c4ccccc4)nn3)cc2)no1	> 50		Active	

Reference: ChEMBL document CHEMBL4706570, “Structure-activity relationship studies and bioactivity evaluation of 1,2,3-triazole containing analogues as a selective sphingosine kinase-2 inhibitors” (Eur J Med Chem, 2020)
